Publication PMC10515597 (ACS Omega, 2023)
Where a SMILES comes first, the peptide text is derived from it. Bridges are numbered along the chain shown (N, C = ends). Roman numbers before positions name the chains, in order. The star is where a group is joined. X2 = O=C(N=C(NCc1ccc(C(=O)*)cc1)Nc1ccc(Br)cc1)c1ccccc1

Key:
[1] = test system: L. amazonensis intracellular amastigotes; assay: Antiamastigote activity in infected macrophages; type: cell-based, Leishmania amazonensis; conditions: 24 h; for IC50: Leishmania amazonensis, Macrophage, read-out: IC50 amastigote
Outline: (§1)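 Swiss mouse peritoneal macrophages (3 × 10⁵ cells mL⁻¹, complete RPMI-1640) adhered on coverslips for 4 h at 37 °C, 5% CO₂. They were infected 18 h with stationary-phase L. amazonensis promastigotes (MPRO/BR/1972/M1841-LV-79) at 10:1 and washed. Test compound (0.02–10 μM) was added for 24 h. Giemsa-stained cells were counted for infection index (% infected cells × parasites per infected cell). IC50 by nonlinear regression. Duplicates, three independent experiments.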

[2] = test system: Leishmania amazonensis amastigotes; conditions: read-out: IC50-ama; L. amazonensis amastigotes ref 28; cited from earlier work
[3] = Cytotoxic activity, MTT colorimetric method; type: cell-based, Swiss mice; conditions: Swiss, mouse, murine peritoneal macrophages
[4] = test system: L. amazonensis promastigotes; assay: Antipromastigote assay, viable promastigotes counted with trypan blue; type: cell-based; conditions: Leishmania amazonensis, 72 h, read-out: IC50 promastigote
Outline: (§2)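 Promastigotes were grown at 28 °C to mid-log phase: L. amazonensis (MPRO/BR/1972/M1841-LV-79) in LIT medium, L. mexicana (MNYC/BZ/62/M379) in Schneider's medium with 10% heat-inactivated FBS. Exponential-phase cells were plated at 1 × 10⁷ mL⁻¹ with test compound 1.28–100 μM. After 72 h, viable promastigotes were counted by trypan blue in a Neubauer chamber. Duplicates, three independent experiments.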

[5] = test system: L. mexicana intracellular amastigotes; assay: Antiamastigote activity in infected macrophages; type: cell-based; conditions: Leishmania mexicana, Macrophage, 48 h, read-out: IC50 amastigote
Outline: as §1, with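 “8” for “18”, “mexicana” for “amazonensis”, “(MNYC/BZ/62/M379)” for “(MPRO/BR/1972/M1841-LV-79)”, “48” for “24”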

[6] = test system: L. mexicana promastigotes; assay: Antipromastigote assay, viable promastigotes counted with trypan blue; type: cell-based; conditions: Leishmania mexicana, read-out: IC50 promastigote
Outline: as §2

| Compound | infection rate, fold lower than untreated cells and Amph B ([1]; L. amazonensis, at the tested concentrations (10 and 5 μM)) | IC50 [2] [µM] | IC50 [1] [µM] | CC50 [3] [µM] | IC50 [4] [µM] | IC50 [5] [µM] | IC50 [6] [µM] |
| --- | --- | --- | --- | --- | --- | --- | --- |
| CC(C)C[C@H](NC(=O)[C@H](Cc1c[nH]cn1)NC(=O)[C@H](Cc1ccc(O)cc1)NC(=O)[C@H](CCCNC(=N)N)NC(=O)[C@H](Cc1ccc(O)cc1)NC(=O)[C@H](CCCCN)NC(=O)[C@@H](N)CCCCN)C(=O)N[C@@H](CCCCN)C(=O)N1CCC[C@H]1C(=O)N[C@@H](Cc1ccccc1)C(=O)NCCCC[C@H](NC(=O)[C@H](Cc1ccccc1)NC(=O)[C@@H]1CCCN1C(=O)[C@H](CCCCN)NC(=O)[C@H](CC(C)C)NC(=O)[C@H](Cc1c[nH]cn1)NC(=O)[C@H](Cc1ccc(O)cc1)NC(=O)[C@H](CCCNC(=N)N)NC(=O)[C@H](Cc1ccc(O)cc1)NC(=O)[C@H](CCCCN)NC(=O)[C@H](CCCCN)NC(=O)c1ccc(CNC(=NC(=O)c2ccccc2)Nc2ccc(Br)cc2)cc1)C(N)=O [(GVL1)-p-Bt] (I: X2-KKYRYHLKPFK-NH2 / II: H-KKYRYHLKPF; amide I:11-II:C) | 3–4 fold |  |  |  |  |  |  |
| O=C(NC(=Nc1ccc(Br)cc1)NCc1ccccc1)c1ccccc1 [LQOF-G2, N-benzoyl-N′-benzyl-N″(4-bromophenyl)guanidine] |  | 5.6 | 5.6 ± 2.5 | 737.9 ± 1.4 | 19.6 ± 0.2 |  |  |
| C[C@@H]1[C@H](O)[C@@H](C)/C=C/C=C/C=C/C=C/C=C/C=C/C=C/[C@H](O[C@@H]2O[C@H](C)[C@@H](O)[C@H](N)[C@@H]2O)C[C@@H]2O[C@](O)(C[C@@H](O)C[C@@H](O)[C@H](O)CC[C@@H](O)C[C@@H](O)CC(=O)O[C@H]1C)C[C@H](O)[C@H]2C(=O)O [Amph B, amphotericin B] |  | 4.9 | 0.63 ± 0.02 |  | 0.7 ± 0.2 | 0.73 ± 0.2 | 0.45 ± 1.2 |
| O=C(O)c1ccc(CN/C(=N/C(=O)c2ccccc2)Nc2ccc(Br)cc2)cc1 [GVL1, (Z)-4-((2-benzoyl-3-(4-bromophenyl)guanidino)methyl) benzoic acid] |  |  | 8.9 ± 1.41 |  | 34.4 ± 0.1 | 7.5 ± 3.53 | 51.8 ± 0.1 |
